Two compounds from ChEMBL document CHEMBL1157912, “Impact of nature and length of linker incorporated in agonists on toll-like receptor 9-mediated immune responses” (J Med Chem, 2010) can be followed below.

In assay [1] the target is T1, Toll-like receptor 9 (Mus musculus) (UniProt Q9EQU3).
T1 sequence (whole entry): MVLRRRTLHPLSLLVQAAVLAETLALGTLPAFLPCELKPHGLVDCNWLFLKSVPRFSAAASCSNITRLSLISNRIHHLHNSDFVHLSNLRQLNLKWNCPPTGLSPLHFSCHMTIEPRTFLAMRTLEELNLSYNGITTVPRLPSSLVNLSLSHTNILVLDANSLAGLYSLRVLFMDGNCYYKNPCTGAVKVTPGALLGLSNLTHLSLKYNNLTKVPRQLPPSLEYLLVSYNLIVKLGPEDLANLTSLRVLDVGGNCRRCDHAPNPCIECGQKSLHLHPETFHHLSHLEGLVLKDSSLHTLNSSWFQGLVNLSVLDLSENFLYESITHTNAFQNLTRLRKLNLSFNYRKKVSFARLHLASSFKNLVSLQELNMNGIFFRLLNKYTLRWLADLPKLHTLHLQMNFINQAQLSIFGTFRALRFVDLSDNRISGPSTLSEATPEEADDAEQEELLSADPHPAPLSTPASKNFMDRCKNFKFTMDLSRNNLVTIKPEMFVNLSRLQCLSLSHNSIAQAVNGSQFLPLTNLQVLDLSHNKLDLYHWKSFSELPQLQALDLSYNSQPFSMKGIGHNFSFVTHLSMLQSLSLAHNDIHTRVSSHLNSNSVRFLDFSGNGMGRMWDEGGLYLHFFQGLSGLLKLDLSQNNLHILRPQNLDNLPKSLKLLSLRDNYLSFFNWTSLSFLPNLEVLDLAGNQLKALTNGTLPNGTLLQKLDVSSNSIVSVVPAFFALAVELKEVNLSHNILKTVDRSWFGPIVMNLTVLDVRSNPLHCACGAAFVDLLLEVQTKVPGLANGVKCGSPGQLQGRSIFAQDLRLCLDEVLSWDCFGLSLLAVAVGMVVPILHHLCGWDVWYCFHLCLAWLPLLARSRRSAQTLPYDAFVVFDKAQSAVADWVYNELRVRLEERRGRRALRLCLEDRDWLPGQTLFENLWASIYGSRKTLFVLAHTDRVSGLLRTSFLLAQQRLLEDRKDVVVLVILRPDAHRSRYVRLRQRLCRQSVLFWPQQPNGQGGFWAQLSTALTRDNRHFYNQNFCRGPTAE
In words: Activation of mouse TLR9 expressed in HEK293 cells assessed as induction of NF-kappaB activity after 18 hrs by SEAP assay. The assay is classed as cell-based. An outline of the steps:
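HEK293 cells stably expressing mouse TLR9 were grown in DMEM with 10% heat-inactivated FBS. At 80% confluence they were transiently transfected with a SEAP reporter plasmid (100 ng/well, lipofectamine) for 6 h. Medium was then replaced and agonists were added for 18 h. Supernatant SEAP was read with QuantiBlue substrate at 620-645 nm. Results are expressed as fold NF-κB activity over PBS control.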

The target in assay [2] is T2, Toll-like receptor 9 (Homo sapiens) (UniProt Q9NR96).
T2 sequence (whole entry): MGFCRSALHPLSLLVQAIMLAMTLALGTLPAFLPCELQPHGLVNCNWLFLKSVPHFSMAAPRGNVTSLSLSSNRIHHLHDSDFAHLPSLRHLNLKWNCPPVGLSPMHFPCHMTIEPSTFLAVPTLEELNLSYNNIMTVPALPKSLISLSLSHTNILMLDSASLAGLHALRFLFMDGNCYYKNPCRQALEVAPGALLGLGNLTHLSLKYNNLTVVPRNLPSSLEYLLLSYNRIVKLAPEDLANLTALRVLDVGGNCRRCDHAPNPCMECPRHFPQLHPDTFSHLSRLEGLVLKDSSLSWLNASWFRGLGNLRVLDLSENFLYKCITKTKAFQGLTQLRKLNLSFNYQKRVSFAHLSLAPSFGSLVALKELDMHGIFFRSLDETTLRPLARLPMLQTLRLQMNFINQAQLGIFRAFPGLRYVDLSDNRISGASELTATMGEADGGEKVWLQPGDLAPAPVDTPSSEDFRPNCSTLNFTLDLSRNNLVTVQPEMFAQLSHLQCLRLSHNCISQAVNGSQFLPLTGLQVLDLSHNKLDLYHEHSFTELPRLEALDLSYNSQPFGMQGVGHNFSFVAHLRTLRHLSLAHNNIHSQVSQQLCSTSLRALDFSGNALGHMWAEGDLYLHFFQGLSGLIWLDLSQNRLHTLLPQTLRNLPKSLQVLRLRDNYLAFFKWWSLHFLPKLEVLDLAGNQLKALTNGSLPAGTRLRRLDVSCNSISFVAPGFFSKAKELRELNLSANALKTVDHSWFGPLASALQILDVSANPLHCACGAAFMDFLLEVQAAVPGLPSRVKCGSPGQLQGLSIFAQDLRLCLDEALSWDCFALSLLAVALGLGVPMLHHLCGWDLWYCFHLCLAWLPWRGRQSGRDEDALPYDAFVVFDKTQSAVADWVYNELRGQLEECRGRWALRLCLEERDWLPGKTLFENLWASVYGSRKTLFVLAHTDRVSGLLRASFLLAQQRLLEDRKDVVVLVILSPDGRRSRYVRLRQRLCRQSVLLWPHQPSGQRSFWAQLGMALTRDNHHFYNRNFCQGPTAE
In words: Induction of TLR9-mediated immune stimulation in human PBMC assessed as IL1Ralpha production at 2 ug/ml after 24 hrs by luminex multiplex assay (RVb = 0.12 +/- 0.03 ng/ml).

Assay [3] deals with T2, Toll-like receptor 9 (Homo sapiens). The assay can be described thus: Induction of TLR9-mediated immune stimulation in human PBMC assessed as IL2R production at 10 ug/ml after 24 hrs by luminex multiplex assay (RVb = 0.02 +/- 0.01 ng/ml).
Assay [4] shares this target. In words: Induction of TLR9-mediated immune stimulation in human PBMC assessed as IL12 production at 2 ug/ml after 24 hrs by luminex multiplex assay (RVb = 0.00 ng/ml).
Assay [5] has the same target. In words: Induction of TLR9-mediated immune stimulation in human PBMC assessed as MIP1alpha production at 2 ug/ml after 24 hrs by luminex multiplex assay (RVb = 0.01 ng/ml).
The target is the same in assay [6]. The assay can be described thus: Induction of TLR9-mediated immune stimulation in human PBMC assessed as MIP1beta production at 2 ug/ml after 24 hrs by luminex multiplex assay (RVb = 0.03 +/- 0.02 ng/ml).
Assay [7] has the same target. The assay can be described thus: Induction of TLR9-mediated immune stimulation in human PBMC assessed as MIP1beta production at 10 ug/ml after 24 hrs by luminex multiplex assay (RVb = 0.03 +/- 0.02 ng/ml).
The target is the same in assay [8]. In words: Induction of TLR9-mediated immune stimulation in human PBMC assessed as IP10 production at 2 ug/ml after 24 hrs by luminex multiplex assay (RVb = 0.00 ng/ml).
For assay [9] the target is unchanged. In words: Induction of TLR9-mediated immune stimulation in human PBMC assessed as RANTES production at 2 ug/ml after 24 hrs by luminex multiplex assay (RVb = 0.05 +/- 0.04 ng/ml).
The target is the same in assay [10]. The assay can be described thus: Induction of TLR9-mediated immune stimulation in human PBMC assessed as RANTES production at 10 ug/ml after 24 hrs by luminex multiplex assay (RVb = 0.05 +/- 0.04 ng/ml).

As for `Cc1cn([C@H]2C[C@H](OCCC(O)CCOP(=O)(S)O[C@H]3C[C@H](n4cc(C)c(=O)[nH]c4=O)O[C@@H]3COP(=O)(S)O[C@H]3[C@@H](O)[C@H](n4ccc(N)nc4=O)O[C@@H]3COP(=O)(S)O[C@H]3C[C@H](n4cc(C)c(=O)[nH]c4=O)O[C@@H]3COP(=O)(S)O[C@H]3C[C@H](n4cc(C)c(=O)[nH]c4=O)O[C@@H]3COP(=O)(S)O[C@H]3C[C@H](n4ccc5c(=O)[nH]c(N)nc54)O[C@@H]3COP(=O)(S)O[C@H]3[C@@H](O)[C@H](n4ccc(N)nc4=O)O[C@@H]3COP(=O)(S)O[C@H]3C[C@H](n4cc(C)c(=O)[nH]c4=O)O[C@@H]3COP(=O)(S)O[C@H]3[C@@H](O)[C@H](n4cnc5c(=O)[nH]c(N)nc54)O[C@@H]3COP(=O)(S)O[C@H]3C[C@H](n4cc(C)c(=O)[nH]c4=O)O[C@@H]3COP(=O)(S)O[C@H]3[C@@H](O)[C@H](n4ccc(N)nc4=O)O[C@@H]3COP(=O)(S)O[C@H]3C[C@H](n4cc(C)c(=O)[nH]c4=O)O[C@@H]3CO)[C@@H](COP(=O)(S)O[C@H]3[C@@H](O)[C@H](n4ccc(N)nc4=O)O[C@@H]3COP(=O)(S)O[C@H]3C[C@H](n4cc(C)c(=O)[nH]c4=O)O[C@@H]3COP(=O)(S)O[C@H]3C[C@H](n4cc(C)c(=O)[nH]c4=O)O[C@@H]3COP(=O)(S)O[C@H]3C[C@H](n4ccc5c(=O)[nH]c(N)nc54)O[C@@H]3COP(=O)(S)O[C@H]3[C@@H](O)[C@H](n4ccc(N)nc4=O)O[C@@H]3COP(=O)(S)O[C@H]3C[C@H](n4cc(C)c(=O)[nH]c4=O)O[C@@H]3COP(=O)(S)O[C@H]3[C@@H](O)[C@H](n4cnc5c(=O)[nH]c(N)nc54)O[C@@H]3COP(=O)(S)O[C@H]3C[C@H](n4cc(C)c(=O)[nH]c4=O)O[C@@H]3COP(=O)(S)O[C@H]3[C@@H](O)[C@H](n4ccc(N)nc4=O)O[C@@H]3COP(=O)(S)O[C@H]3C[C@H](n4cc(C)c(=O)[nH]c4=O)O[C@@H]3CO)O2)c(=O)[nH]c1=O` (stereo not given in full), the Activity result in assay [1] is “Dose-dependent effect”; in assay [2], 8.94 ng/mL; in assay [3] it was 0.12 ng/mL; in assay [4], 0.14 ng/mL; in assay [5] it was 0.05 ng/mL; in [6], 0.12 ng/mL. Moreover, the Activity came to 0.61 ng/mL in assay [7], 0.02 ng/mL in [8], 0.31 ng/mL in [9] and 1.15 ng/mL in [10].
For `Cc1cn([C@H]2C[C@H](O[C@H]3C[C@@H](O)C[C@@H](OP(=O)(S)O[C@H]4C[C@H](n5cc(C)c(=O)[nH]c5=O)O[C@@H]4COP(=O)(S)O[C@H]4[C@@H](O)[C@H](n5ccc(N)nc5=O)O[C@@H]4COP(=O)(S)O[C@H]4C[C@H](n5cc(C)c(=O)[nH]c5=O)O[C@@H]4COP(=O)(S)O[C@H]4C[C@H](n5cc(C)c(=O)[nH]c5=O)O[C@@H]4COP(=O)(S)O[C@H]4C[C@H](n5ccc6c(=O)[nH]c(N)nc65)O[C@@H]4COP(=O)(S)O[C@H]4[C@@H](O)[C@H](n5ccc(N)nc5=O)O[C@@H]4COP(=O)(S)O[C@H]4C[C@H](n5cc(C)c(=O)[nH]c5=O)O[C@@H]4COP(=O)(S)O[C@H]4[C@@H](O)[C@H](n5cnc6c(=O)[nH]c(N)nc65)O[C@@H]4COP(=O)(S)O[C@H]4C[C@H](n5cc(C)c(=O)[nH]c5=O)O[C@@H]4COP(=O)(S)O[C@H]4[C@@H](O)[C@H](n5ccc(N)nc5=O)O[C@@H]4COP(=O)(S)O[C@H]4C[C@H](n5cc(C)c(=O)[nH]c5=O)O[C@@H]4CO)C3)[C@@H](COP(=O)(S)O[C@H]3[C@@H](O)[C@H](n4ccc(N)nc4=O)O[C@@H]3COP(=O)(S)O[C@H]3C[C@H](n4cc(C)c(=O)[nH]c4=O)O[C@@H]3COP(=O)(S)O[C@H]3C[C@H](n4cc(C)c(=O)[nH]c4=O)O[C@@H]3COP(=O)(S)O[C@H]3C[C@H](n4ccc5c(=O)[nH]c(N)nc54)O[C@@H]3COP(=O)(S)O[C@H]3[C@@H](O)[C@H](n4ccc(N)nc4=O)O[C@@H]3COP(=O)(S)O[C@H]3C[C@H](n4cc(C)c(=O)[nH]c4=O)O[C@@H]3COP(=O)(S)O[C@H]3[C@@H](O)[C@H](n4cnc5c(=O)[nH]c(N)nc54)O[C@@H]3COP(=O)(S)O[C@H]3C[C@H](n4cc(C)c(=O)[nH]c4=O)O[C@@H]3COP(=O)(S)O[C@H]3[C@@H](O)[C@H](n4ccc(N)nc4=O)O[C@@H]3COP(=O)(S)O[C@H]3C[C@H](n4cc(C)c(=O)[nH]c4=O)O[C@@H]3CO)O2)c(=O)[nH]c1=O` (stereo not given in full), the Activity entry is “Dose-dependent effect” in assay [1]; 13.6 ng/mL in [2]; 0.28 ng/mL in assay [3]; 0.13 ng/mL in [4]; 0.05 ng/mL in assay [5]; 0.13 ng/mL in assay [6]. In addition, the Activity stood at 2.15 ng/mL in assay [7], 0.03 ng/mL in assay [8], 0.93 ng/mL in [9] and 2.13 ng/mL in assay [10].
